In ChEMBL document CHEMBL3526056, “Characterization of in vitro glucuronidation clearance of a range of drugs in human kidney microsomes: comparison with liver and intestinal glucuronidation and impact of albumin” (Drug Metab Dispos, 2012):

Legend:
[1] = target: T1, UDP-glucuronosyltransferase 2B7 (Homo sapiens, UniProt P16662); test: Drug metabolism in human kidney microsomes assessed as UGT2B7-mediated unbound intrinsic glucuronidation clearance at 1 uM after 30 to 60 mins by LC-MS/MS analysis; type: ADME
T1 sequence (P16662 whole entry): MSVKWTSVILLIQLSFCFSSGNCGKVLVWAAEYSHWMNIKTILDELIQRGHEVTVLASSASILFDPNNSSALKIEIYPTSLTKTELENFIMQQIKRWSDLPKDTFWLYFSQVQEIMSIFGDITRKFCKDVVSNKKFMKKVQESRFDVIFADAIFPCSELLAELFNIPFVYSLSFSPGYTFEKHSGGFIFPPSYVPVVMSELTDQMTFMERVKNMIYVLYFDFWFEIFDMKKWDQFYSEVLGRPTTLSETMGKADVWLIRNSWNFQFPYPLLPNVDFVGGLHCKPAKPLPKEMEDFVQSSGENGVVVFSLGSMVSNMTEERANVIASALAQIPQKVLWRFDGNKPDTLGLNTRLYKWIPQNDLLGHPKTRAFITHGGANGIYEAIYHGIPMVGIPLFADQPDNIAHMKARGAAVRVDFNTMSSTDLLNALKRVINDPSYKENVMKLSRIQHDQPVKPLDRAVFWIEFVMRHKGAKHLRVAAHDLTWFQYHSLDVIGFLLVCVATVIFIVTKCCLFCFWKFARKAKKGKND

[2] = target: T1, UDP-glucuronosyltransferase 2B7; test: Drug metabolism in human liver microsomes assessed as UGT2B7-mediated unbound intrinsic glucuronidation clearance at 1 uM after 30 to 60 mins by LC-MS/MS analysis in presence of 1% bovine serum albumin; type: ADME
[3] = Unbound intrinsic glucuronidation clearance in human intestinal microsomes at 1 uM after 30 to 60 mins by LC-MS/MS analysis in presence of UDP-glucuronosyltransferase; type: ADME, Intestine, Microsome
How it was run: (§1)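 Alamethicin-activated pooled microsomes (HLM 150 donors; HKM 8; HIM 18). Drug at 1 μM final, preincubated 5 min at 37°C in 0.1 M phosphate pH 7.1 with 3.45 mM MgCl2, 1.15 mM EDTA, 115 μM saccharic acid lactone. Started with […] cofactor (5 mM final), 30–60 min. Cofactor-free controls. Parent depletion by LC-MS/MS, single-exponential k. Corrected by HLM-dialysis fu,inc. Duplicates; n=3 (HIM n=1).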

[4] = target: T1, UDP-glucuronosyltransferase 2B7; test: Drug metabolism in human liver microsomes assessed as UGT2B7-mediated unbound intrinsic glucuronidation clearance at 1 uM after 30 to 60 mins by LC-MS/MS analysis; type: ADME
Liver microsome [5] = test: Fraction metabolized glucuronidation in human liver microsomes in presence of UDP-glucuronosyltransferase and bovine serum albumin; type: ADME
[6] = Fraction unbound in human kidney microsomes at 1 uM after 30 to 60 mins by LC-MS/MS analysis; type: ADME
[7] = Unbound intrinsic glucuronidation clearance in human intestinal microsomes at 1 uM after 30 to 60 mins by LC-MS/MS analysis in presence of UDP-glucuronosyltransferase and 1% bovine serum albumin; type: ADME, Intestine, Microsome
[8] = Unbound intrinsic glucuronidation clearance in human kidney microsomes at 1 uM after 30 to 60 mins by LC-MS/MS analysis in presence of UDP-glucuronosyltransferase and 1% bovine serum albumin; type: ADME, microsome
[9] = Fraction unbound in human liver microsomes at 1 uM after 30 to 60 mins by LC-MS/MS analysis; type: ADME
[10] = Glucuronidation clearance in human liver microsomes in presence of bovine serum albumin; type: ADME
[11] = target: T1, UDP-glucuronosyltransferase 2B7; test: Drug metabolism in human intestinal microsomes assessed as UGT2B7-mediated unbound intrinsic glucuronidation clearance at 1 uM after 30 to 60 mins by LC-MS/MS analysis; type: ADME, Intestine
[12] = Unbound intrinsic glucuronidation clearance in human kidney microsomes at 1 uM after 30 to 60 mins by LC-MS/MS analysis in presence of UDP-glucuronosyltransferase; type: ADME, microsome; how it was run: as §1
[13] = target: T1, UDP-glucuronosyltransferase 2B7; test: Drug metabolism in human kidney microsomes assessed as UGT2B7-mediated unbound intrinsic glucuronidation clearance at 1 uM after 30 to 60 mins by LC-MS/MS analysis in presence of 1% bovine serum albumin; type: ADME
Liver microsome [14] = test: Fraction unbound in human liver microsomes at 1 uM after 30 to 60 mins by LC-MS/MS analysis in presence of 1% bovine serum albumin; type: ADME; conditions: microsomes, 1 µM
Liver microsome [15] = test: Unbound intrinsic glucuronidation clearance in human liver microsomes at 1 uM after 30 to 60 mins by LC-MS/MS analysis in presence of UDP-glucuronosyltransferase; type: ADME; how it was run: as §1
Liver microsome [16] = test: Unbound intrinsic glucuronidation clearance in human liver microsomes at 1 uM after 30 to 60 mins by LC-MS/MS analysis in presence of UDP-glucuronosyltransferase and 1% bovine serum albumin; type: ADME
[17] = Renal clearance in human; type: ADME, organism-based, Kidney; conditions: in vivo
[18] = Fraction unbound in human plasma
[19] = Fraction unbound in human intestinal microsomes at 1 uM after 30 to 60 mins by LC-MS/MS analysis; type: ADME, Intestine, Microsome
[20] = Glucuronidation clearance in human liver microsomes; type: ADME
Liver microsome [21] = test: Fraction metabolized glucuronidation in human liver microsomes in presence of UDP-glucuronosyltransferase; type: ADME
[22] = Fraction unbound in human liver microsomes at 1 uM […] by LC-MS/MS analysis in presence of 2% bovine serum albumin; type: ADME
[23] = Ratio of UGT1A8/2B7-mediated unbound intrinsic glucuronidation clearance in human intestinal microsomes to UGT1A8/2B7-mediated unbound intrinsic glucuronidation clearance in human liver microsomes at 1 uM in presence of 2% bovine serum albumin; type: ADME
How it was run: (§2)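 Ratios of mean unbound CLint,UGT, each scaled per g tissue, between pooled liver, kidney and intestinal microsomes. Values come from 1 μM substrate-depletion assays in pH 7.1 phosphate at 37°C, run with or without BSA (1% for acids, 2% for bases/neutral drugs). Corrected for nonspecific binding. Kidney and liver n = 3; intestine n = 1; each in duplicate.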

[24] = Unbound intrinsic glucuronidation clearance in human kidney microsomes at 1 uM after 30 to 60 mins by LC-MS/MS analysis in presence of UDP-glucuronosyltransferase and 2% bovine serum albumin; type: ADME, microsome
How it was run: (§3)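 Pooled alamethicin-activated human liver, kidney or intestinal microsomes. […] Duplicate incubations of 30–60 min, with no-cofactor controls. Parent depletion read by LC-MS/MS. k from a single-exponential fit, corrected by fu,inc.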

[25] = Drug metabolism in human liver microsomes assessed as UGT1A8/2B7-mediated unbound intrinsic glucuronidation clearance at 1 uM after 30 to 60 mins by LC-MS/MS analysis; type: ADME; how it was run: as §3
[26] = Ratio of UGT1A8/2B7-mediated unbound intrinsic glucuronidation clearance in human kidney microsomes to UGT1A8/2B7-mediated unbound intrinsic glucuronidation clearance in human intestinal microsomes at 1 uM in presence of 2% bovine serum albumin; type: ADME; how it was run: as §2
[27] = Clearance in iv dosed human; type: ADME, organism-based; conditions: in vivo
Liver microsome [28] = test: Unbound intrinsic glucuronidation clearance in human liver microsomes at 1 uM after 30 to 60 mins by LC-MS/MS analysis in presence of UDP-glucuronosyltransferase and 2% bovine serum albumin; type: ADME; how it was run: as §3
[29] = Drug metabolism in human liver microsomes assessed as UGT1A8/2B7-mediated unbound intrinsic glucuronidation clearance at 1 uM after 30 to 60 mins by LC-MS/MS analysis in presence of 2% bovine serum albumin; type: ADME; how it was run: as §3
[30] = Drug metabolism in human kidney microsomes assessed as UGT1A8/2B7-mediated unbound intrinsic glucuronidation clearance at 1 uM after 30 to 60 mins by LC-MS/MS analysis in presence of 2% bovine serum albumin; type: ADME; how it was run: as §3
[31] = Drug metabolism in human intestinal microsomes assessed as UGT1A8/2B7-mediated unbound intrinsic glucuronidation clearance at 1 uM after 30 to 60 mins by LC-MS/MS analysis; type: ADME, Intestine; how it was run: as §3
[32] = Ratio of UGT1A8/2B7-mediated unbound intrinsic glucuronidation clearance in human kidney microsomes to UGT1A8/2B7-mediated unbound intrinsic glucuronidation clearance in human liver microsomes at 1 uM; type: ADME; how it was run: as §2
[33] = Drug metabolism in human kidney microsomes assessed as UGT1A8/2B7-mediated unbound intrinsic glucuronidation clearance at 1 uM after 30 to 60 mins by LC-MS/MS analysis; type: ADME; how it was run: as §3
[34] = Ratio of UGT1A8/2B7-mediated unbound intrinsic glucuronidation clearance in human kidney microsomes to UGT1A8/2B7-mediated unbound intrinsic glucuronidation clearance in human liver microsomes at 1 uM in presence of 2% bovine serum albumin; type: ADME; how it was run: as §2
[35] = Ratio of drug level blood to plasma in human; type: ADME; conditions: blood and plasma
[36] = Ratio of UGT1A8/2B7-mediated unbound intrinsic glucuronidation clearance in human intestinal microsomes to UGT1A8/2B7-mediated unbound intrinsic glucuronidation clearance in human liver microsomes at 1 uM; type: ADME; how it was run: as §2
[37] = Unbound intrinsic glucuronidation clearance in human intestinal microsomes at 1 uM after 30 to 60 mins by LC-MS/MS analysis in presence of UDP-glucuronosyltransferase and 2% bovine serum albumin; type: ADME, Intestine, Microsome; how it was run: as §3
[38] = Ratio of unbound intrinsic glucuronidation clearance in human intestinal microsomes in presence of 2% bovine serum albumin to unbound intrinsic glucuronidation clearance in human intestinal microsomes in absence of bovine serum albumin; type: ADME, Intestine, Microsome
How it was run: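 Ratios of mean scaled unbound CLint,UGT (per g tissue) between tissues, or between with and without BSA. Microsomal depletion assays at 1 μM, or 5 μM for propofol, in pH 7.1 phosphate at 37°C, read by LC-MS/MS. Kidney and liver n = 3, intestine n = 1, each in duplicate.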

[39] = Ratio of UGT1A8/2B7-mediated unbound intrinsic glucuronidation clearance in human kidney microsomes to UGT1A8/2B7-mediated unbound intrinsic glucuronidation clearance in human intestinal microsomes at 1 uM; type: ADME; how it was run: as §2

What does the source list for `Cc1ccc(C)c(OCCCC(C)(C)C(=O)O)c1` [GEMFIBROZIL]?
CL free [1]: 3.39 mL/min/g; CL free [2]: 73.6 mL/min/g; CL free [3]: 23.9 µL/min/mg; CL free [4]: 10.4 mL/min/g; Drug metabolism (Liver microsome [5]): 0.86; fraction unbound at 1 µM [6]: 0.9; CL free [7]: 40 µL/min/mg; CL free [8]: 1910 µL/min/mg; fraction unbound at 1 µM [9]: 0.9; CLhep predicted [10]: 1.93 mL/min/kg; CL free [11]: 0.492 mL/min/g; CL free [12]: 265 µL/min/mg; CL free [13]: 24.4 mL/min/g; Fu (Liver microsome [14]): 0.01; CL free (Liver microsome [15]): 259 µL/min/mg; CL free (Liver microsome [16]): 1840 µL/min/mg; CL renal [17]: 0.02 mL/min/kg; fraction unbound [18]: 0.005; fraction unbound at 1 µM [19]: 0.82; CLhep predicted [20]: 1.78 mL/min/kg; Drug metabolism (Liver microsome [21]): 0.79

Which fraction unbound at 1 µM [22] does the source give for `C=CCN1CC[C@]23c4c5ccc(O)c4O[C@H]2C(=O)CC[C@@]3(O)[C@H]1C5` [NALOXONE] here?
Its fraction unbound at 1 µM is 0.96.

What about the Ratio [23] of the same compound?
Its Ratio is 0.131.

And the CL free [3]?
The CL free was 0.502 µL/min/mg.

And the CL free [24]?
The CL free was 52.7 µL/min/mg.

What about the CL free [25] of the same compound?
Its CL free is 0.402 mL/min/g.

And the Ratio [26]?
The Ratio was 2.31.

And the Drug metabolism (Liver microsome [5])?
The Drug metabolism was 0.89.

What about the fraction unbound at 1 µM [6] of the same compound?
Its fraction unbound at 1 µM is 1.

And the clearance [27]?
The clearance was 21.7 mL/min/kg.

And the CL free (Liver microsome [28])?
Its CL free is 55.6 µL/min/mg.

And the CL free [29]?
The CL free was 2.22 mL/min/g.

What about the CL free [30] of the same compound?
The CL free was 0.675 mL/min/g.

And the fraction unbound at 1 µM [9]?
Its fraction unbound at 1 µM is 1.

What about the CLhep predicted [10] of the same compound?
Its CLhep predicted is 19.3 mL/min/kg.

What about the CL free [31] of the same compound?
Its CL free is 0.01 mL/min/g.

And the CL free [12]?
Its CL free is 10.9 µL/min/mg.

What about the Ratio [32] of the same compound?
Its Ratio is 0.348.

What about the CL free (Liver microsome [15]) of the same compound?
The CL free was 10 µL/min/mg.

And the CL free [33]?
The CL free was 0.14 mL/min/g.

And the Ratio [34]?
The Ratio was 0.304.

What about the blood plasma ratio [35] of the same compound?
Its blood plasma ratio is 1.

What about the fraction unbound [18] of the same compound?
The fraction unbound was 0.57.

What about the Ratio [36] of the same compound?
Its Ratio is 0.026.

What about the fraction unbound at 1 µM [19] of the same compound?
The fraction unbound at 1 µM was 1.

What about the CL free [37] of the same compound?
Its CL free is 14.2 µL/min/mg.

What about the CLhep predicted [20] of the same compound?
Its CLhep predicted is 14.1 mL/min/kg.

What about the Ratio [38] of the same compound?
Its Ratio is 28.

What about the Ratio [39] of the same compound?
Its Ratio is 13.5.

What about the Drug metabolism (Liver microsome [21]) of the same compound?
The Drug metabolism was 0.65.
